Test results as given in ChEMBL document CHEMBL4334422, “Toxicities and beneficial protection of H2S donors based on nonsteroidal anti-inflammatory drugs” (Medchemcomm, 2019).
Activity calls are given as the source filed them.

Assays:
[1] = Toxicity in Wistar kyoto rat assessed as hyperemia in gastrointestinal tissue at 6.1 mg/kg, ip administered for 14 days by H and E staining based optical microscopic method; type: organism-based; conditions: in vivo, 336 h
How it was run: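 WKY rats (3 per group) were dosed for 14 days with ibuprofen at 6.1 mg·kg⁻¹ per day or test compound at 10 mg·kg⁻¹. Rats were killed by cervical dislocation after ether anaesthesia. Stomach and intestine were cut into 5–10 µm sections, HE-stained and examined by optical microscopy.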

[2] = Toxicity in Wistar kyoto rat assessed as inflammatory cell infiltration in gastric mucosa at 6.1 mg/kg, ip administered for 14 days by H and E staining based optical microscopic method; type: organism-based; conditions: in vivo, 336 h
How it was run: (§1)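 WKY rats, 3 per group, were dosed for 14 days, with the compound at 10 mg/kg per dose and the ibuprofen comparator at 6.1 mg/kg. Rats were anaesthetised with ether and killed by cervical dislocation. Stomach and intestine were sectioned at 5-10 µm, stained with haematoxylin and eosin, and examined by optical microscopy.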

[3] = Toxicity in Wistar kyoto rat assessed as swollen gastric mucosal cells at 6.1 mg/kg, ip administered for 14 days by H and E staining based optical microscopic method; type: organism-based; conditions: in vivo, 336 h; how it was run: as §1
[4] = Toxicity in Wistar kyoto rat assessed as hyperemia in intestinal mucosa at 6.1 mg/kg, ip administered for 14 days by H and E staining based optical microscopic method; type: organism-based; conditions: in vivo, 336 h; how it was run: as §1
[5] = Toxicity in Wistar kyoto rat assessed as inflammatory cell infiltration in gastrointestinal tissue at 6.1 mg/kg, ip administered for 14 days by H and E staining based optical microscopic method; type: organism-based; conditions: in vivo, 336 h; how it was run: as §1
[6] = Toxicity in Wistar kyoto rat assessed as intestinal mucosal edema at 6.1 mg/kg, ip administered for 14 days by H and E staining based optical microscopic method; type: organism-based; conditions: in vivo, 336 h; how it was run: as §1
H9c2 [7] = assay: Cytotoxicity against rat H9c2 cells assessed as reduction in cell viability at 10 to 80 uM incubated for 24 hrs; type: cell-based; conditions: h9c2, 24 h
How it was run: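 Rat cardiac H9c2 cells were grown in DMEM with 10% FBS and penicillin/streptomycin at 37 °C and 5% CO₂. They were seeded at 5×10⁴ cells/mL and allowed to adhere for 8 h. Cells were exposed to 10, 40 or 80 µM compound for 24 h, and survival was compared with untreated cells.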

[8] = Cardiotoxicity in SHR rat assessed as neatly arranged myocardial fibers at 10 mg/kg, ip administered for 14 days by H and E staining based microscopic assay; type: toxicity, organism-based; conditions: in vivo, 336 h
How it was run: (§2)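 SHRs were given 10 mg·kg⁻¹ intraperitoneally per day for 14 consecutive days, with an ibuprofen comparator and a normal control. Myocardial tissue was then removed. Sections were HE-stained for light microscopy and also examined by transmission electron microscopy at 6000, 10000 and 20000-fold.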

[9] = Cardiotoxicity in SHR rat assessed as appearance of myocardial interstitial collagen fibers at 10 mg/kg, ip administered for 14 days by H and E staining based microscopic assay; type: toxicity, organism-based; conditions: in vivo, 336 h; how it was run: as §2
[10] = Cardiotoxicity in SHR rat assessed as coarser myocardial fiber formation at 10 mg/kg, ip administered for 14 days by H and E staining based microscopic assay; type: toxicity, organism-based; conditions: in vivo, 336 h; how it was run: as §2
[11] = Cardiotoxicity in SHR rat assessed as increase in muscle bundle gaps at 10 mg/kg, ip administered for 14 days by H and E staining based microscopic assay; type: toxicity, organism-based; conditions: in vivo, 336 h; how it was run: as §2
[12] = Cardiotoxicity in SHR rat assessed as reduction in muscle bundle gaps at 10 mg/kg, ip administered for 14 days by H and E staining based microscopic assay; type: toxicity, organism-based; conditions: in vivo, 336 h; how it was run: as §2
[13] = Cardiotoxicity in SHR rat assessed as collagen fibers stained in interstitium at 10 mg/kg, ip administered for 14 days by H and E staining based microscopic assay; type: toxicity, organism-based; conditions: in vivo, 336 h; how it was run: as §2
Rattus norvegicus [14] = assay: Cardioprotective activity in SHR rat assessed as swollen myocardial interstitial vascular at 10 mg/kg, ip administered for 14 days by TEM analysis; type: functional, organism-based; how it was run: as §2
Rattus norvegicus [15] = assay: Cardioprotective activity in SHR rat assessed as loosen myocardial fibers at 10 mg/kg, ip administered for 14 days by TEM analysis; type: functional, organism-based; how it was run: as §2
Rattus norvegicus [16] = assay: Cardioprotective activity in SHR rat assessed as myocardial fibrous submucosal swelling at 10 mg/kg, ip administered for 14 days by TEM analysis; type: functional, organism-based; how it was run: as §2
Rattus norvegicus [17] = assay: Cardioprotective activity in SHR rat assessed as myocardial fiber melting at 10 mg/kg, ip administered for 14 days by TEM analysis; type: functional, organism-based; how it was run: as §2
Rattus norvegicus [18] = assay: Cardioprotective activity in SHR rat assessed as myocardial contraction band formation at 10 mg/kg, ip administered for 14 days by TEM analysis; type: functional, organism-based; how it was run: as §2
Rattus norvegicus [19] = assay: Cardioprotective activity in SHR rat assessed as myocardial disk dissociation at 10 mg/kg, ip administered for 14 days by TEM analysis; type: functional, organism-based; how it was run: as §2
Rattus norvegicus [20] = assay: Cardioprotective activity in SHR rat assessed as swollen myocardial mitochondria at 10 mg/kg, ip administered for 14 days by TEM analysis; type: functional, organism-based; how it was run: as §2
Rattus norvegicus [21] = assay: Cardioprotective activity in SHR rat assessed as ventricular pumping dysfunction at 10 mg/kg, ip administered for 14 days by TEM analysis; type: functional, organism-based; how it was run: as §2
H9c2 [22] = assay: Cytoprotective activity against H2O2-induced toxicity in rat H9c2 cells assessed as increase in cell repair at 10 to 80 uM pretreated with compound followed by H2O2 addition and measured after 1 to 8 hrs by giemsa staining based microscopic method; type: functional
How it was run: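 H9c2 cells were injured with H₂O₂ (400 µM) for 1, 4 or 8 h to give light, medium and heavy damage, in the presence of compound at 10–80 µM. Acetaminophen or ibuprofen served as controls. Viability was measured as mean ± SD of three experiments. SOD and MDA contents were measured as mean ± SD of four experiments. Morphology was assessed by Giemsa staining under light microscopy.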

Rattus norvegicus [23] = assay: Antihypertensive activity in spontaneously hypertensive Wistar kyoto rat assessed as reduction in systolic arterial pressure at 10 mg/kg, ip administered for 6 hrs and measured every 30 mins post treatment by tail-cuff method; type: functional
How it was run: (§3)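 Male SHRs (8 weeks, 300 ± 25 g; 6 per group), given compound intraperitoneally once daily at 8 am in 0.5% (w/v) sodium carboxymethyl cellulose/DMSO 3/1 (v/v), 2 mL·kg⁻¹. Vehicle-treated SHR and WKY controls. SBP, DBP and heart rate were measured by tail-cuff on awake, restrained rats before dosing, then every 30 min for 6 h. Values are mean ± SD of four independent experiments.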

Rattus norvegicus [24] = assay: Antihypertensive activity in spontaneously hypertensive Wistar kyoto rat assessed as reduction in diastolic arterial pressure at 10 mg/kg, ip administered for 6 hrs and measured every 30 mins post treatment by tail-cuff method; type: functional; how it was run: as §3

Measured: Activity

CC(C)Cc1ccc(C(C)C(=O)O)cc1 (configuration not stated) [IBUPROFEN]
Toxic: [1] | [2] | [3] | [4] | [5] | [6]
Active: [9] | [10] | [11] | [12] | [13]
Non-Toxic: H9c2 [7] | [8]
not listed: H9c2 [22] | Rattus norvegicus [23] | Rattus norvegicus [24]
active: all other assays above

CC(=O)Nc1ccc(O)cc1 [ACETAMINOPHEN]
active: H9c2 [22]
Non-Toxic: H9c2 [7]

C[C@H](CS)C(=O)N1CCC[C@H]1C(=O)O
inactive: Rattus norvegicus [23] | Rattus norvegicus [24]

COC(=O)C1=C(C)NC(C)=C(C(=O)OC)C1c1ccccc1[N+](=O)[O-]
inactive: Rattus norvegicus [23] | Rattus norvegicus [24]
